The source made the active and inactive calls. No cut-off for these calls is given here.
Key:
[1] = molecular target: Dual specificity protein kinase CLK1 (Homo sapiens) (UniProt P49759); test: Inhibition of human CLK1 assessed as remaining activity at 1 uM by ATP-competition binding assay relative to control
Summary of the method: (§1)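 KINOMEscan ATP-site-dependent competition binding panel of 395 human kinases, with compound tested at 1 μM. Binding is reported as remaining signal relative to control.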

[2] = molecular target: Tyrosine-protein kinase JAK2 (Homo sapiens) (UniProt O60674); test: Inhibition of human JAK2 JH1 domain assessed as remaining activity at 1 uM by ATP-competition binding assay relative to control
Summary of the method: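 Compound at 1μM was screened in an ATP-site-dependent competition binding assay (KINOMEscan) against a 395-kinase human panel. Signal was expressed relative to control.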

[3] = system: Proto-oncogene tyrosine-protein kinase receptor Ret (Homo sapiens), P07949 [V804L]; test: Inhibition of human RET V804L assessed as remaining activity at 1 uM by ATP-competition binding assay relative to control
Sequence of Proto-oncogene tyrosine-protein kinase receptor Ret (Homo sapiens), P07949 [V804L] (P07949 whole entry V804L): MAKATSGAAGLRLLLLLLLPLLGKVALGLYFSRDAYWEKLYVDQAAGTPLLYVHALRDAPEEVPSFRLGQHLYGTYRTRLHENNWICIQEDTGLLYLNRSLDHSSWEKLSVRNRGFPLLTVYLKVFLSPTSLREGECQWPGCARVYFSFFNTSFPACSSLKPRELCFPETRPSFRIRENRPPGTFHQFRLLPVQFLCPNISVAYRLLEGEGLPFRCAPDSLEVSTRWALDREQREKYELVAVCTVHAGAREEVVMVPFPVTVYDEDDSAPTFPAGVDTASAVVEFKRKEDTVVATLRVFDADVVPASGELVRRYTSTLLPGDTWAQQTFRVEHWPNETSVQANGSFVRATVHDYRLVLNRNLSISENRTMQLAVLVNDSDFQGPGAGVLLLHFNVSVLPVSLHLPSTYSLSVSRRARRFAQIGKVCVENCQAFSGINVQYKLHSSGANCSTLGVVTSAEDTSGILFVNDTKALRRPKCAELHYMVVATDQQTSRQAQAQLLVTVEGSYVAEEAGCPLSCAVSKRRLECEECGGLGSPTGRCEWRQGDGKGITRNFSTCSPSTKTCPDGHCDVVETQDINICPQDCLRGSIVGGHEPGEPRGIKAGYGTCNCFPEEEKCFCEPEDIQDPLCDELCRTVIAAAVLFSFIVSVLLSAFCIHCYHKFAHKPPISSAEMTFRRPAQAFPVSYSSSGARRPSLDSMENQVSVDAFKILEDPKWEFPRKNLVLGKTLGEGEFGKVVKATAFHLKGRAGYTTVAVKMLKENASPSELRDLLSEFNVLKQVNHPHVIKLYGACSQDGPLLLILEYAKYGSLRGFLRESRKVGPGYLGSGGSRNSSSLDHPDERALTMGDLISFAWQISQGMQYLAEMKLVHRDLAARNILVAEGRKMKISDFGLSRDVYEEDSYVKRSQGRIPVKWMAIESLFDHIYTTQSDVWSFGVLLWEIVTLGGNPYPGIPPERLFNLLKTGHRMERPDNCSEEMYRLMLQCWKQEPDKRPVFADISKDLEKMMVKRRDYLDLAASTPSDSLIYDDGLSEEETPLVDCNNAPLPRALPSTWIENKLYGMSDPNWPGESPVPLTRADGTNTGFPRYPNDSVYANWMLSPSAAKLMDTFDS
Summary of the method: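 KINOMEscan ATP-site-dependent competition binding assay across a 395-kinase human panel including mutants; compound tested at 1μM; binding expressed relative to control signal.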

[4] = molecular target: Mitogen-activated protein kinase kinase kinase 20 (Homo sapiens) (UniProt Q9NYL2); test: Inhibition of human ZAK assessed as remaining activity at 1 uM by ATP-competition binding assay relative to control
Summary of the method: (§2)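 Single-concentration (1 μM) screen in an ATP-site-dependent competition binding assay (KINOMEscan, outsourced) covering 395 human kinases, mutants included. Non-covalent binding was read as the remaining signal relative to the control signal.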

[5] = system: Splenocyte; test: In vivo inhibition of BCR signaling in female […] mouse assessed as change in CD86 expression at 25 mg/kg, po administered and measured after stimulation with anti-IgM for 18 h by flow cytometry analysis; assay type: functional, organism-based
Summary of the method: (§3)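 Female C57BL/6 mice (5/group) received vehicle or 25 mg/kg drug by oral gavage at time zero, with spleens taken at time points from 3 to 24 h. Splenocytes were stimulated ex vivo with goat anti-mouse IgM at 10μg/mL for 18 h at 37°C in 5% CO2, then Fc-blocked and stained for CD19 plus CD69, CD86 or phospho-S6(S235/236), with 7-AAD to exclude dead cells. Read-out was flow cytometry on >5,000 gated CD19+ cells, compared with vehicle.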

[6] = molecular target: Casein kinase I isoform gamma-1 (Homo sapiens) (UniProt Q9HCP0); test: Inhibition of human CSNK1G1 assessed as remaining activity at 1 uM by ATP-competition binding assay relative to control; summary of the method: as §1
[7] = molecular target: Cyclin-dependent kinase 16 (Homo sapiens) (UniProt Q00536); test: Inhibition of human PCTK1 assessed as remaining activity at 1 uM by ATP-competition binding assay relative to control
Summary of the method: (§4)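 Single-point profiling at 1μM in an ATP-site-dependent competition binding assay across a panel of 395 human kinases, including mutant forms. The read-out is kinase binding signal in the presence of test agent, expressed as inhibition relative to the control signal. This screen assessed noncovalent binding interactions.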

[8] = system: Proto-oncogene tyrosine-protein kinase receptor Ret (Homo sapiens), P07949 [M918T]; test: Inhibition of human RET M918T assessed as remaining activity at 1 uM by ATP-competition binding assay relative to control; summary of the method: as §2
Sequence of Proto-oncogene tyrosine-protein kinase receptor Ret (Homo sapiens), P07949 [M918T] (P07949 whole entry M918T): as the sequence (P07949 whole entry V804L) above, with L804V, M918T counted along it

[9] = molecular target: Serine/threonine-protein kinase N1 (Homo sapiens) (UniProt Q16512); test: Inhibition of human PKN1 assessed as remaining activity at 1 uM by ATP-competition binding assay relative to control; summary of the method: as §2
[10] = molecular target: Casein kinase II subunit alpha (Homo sapiens) (UniProt P68400); test: Inhibition of human CSNK2A1 assessed as remaining activity at 1 uM by ATP-competition binding assay relative to control; summary of the method: as §1
Sequence of Casein kinase II subunit alpha (Homo sapiens) (P68400 whole entry, looked up): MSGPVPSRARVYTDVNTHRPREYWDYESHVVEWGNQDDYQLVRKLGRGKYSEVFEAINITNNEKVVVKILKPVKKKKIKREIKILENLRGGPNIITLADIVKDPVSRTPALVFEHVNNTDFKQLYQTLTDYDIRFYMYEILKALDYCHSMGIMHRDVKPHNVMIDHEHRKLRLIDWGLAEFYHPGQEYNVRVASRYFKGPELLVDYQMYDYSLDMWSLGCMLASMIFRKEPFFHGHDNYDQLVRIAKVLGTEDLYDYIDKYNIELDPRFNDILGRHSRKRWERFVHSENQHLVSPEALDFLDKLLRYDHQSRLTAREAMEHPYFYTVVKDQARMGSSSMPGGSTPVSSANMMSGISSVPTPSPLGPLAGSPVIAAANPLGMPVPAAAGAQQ

[11] = molecular target: Leukocyte tyrosine kinase receptor (Homo sapiens) (UniProt P29376); test: Inhibition of human LTK assessed as remaining activity at 1 uM by ATP-competition binding assay relative to control; summary of the method: as §4
[12] = molecular target: Casein kinase I isoform gamma-3 (Homo sapiens) (UniProt Q9Y6M4); test: Inhibition of human CSNK1G3 assessed as remaining activity at 1 uM by ATP-competition binding assay relative to control; summary of the method: as §1
Sequence of Casein kinase I isoform gamma-3 (Homo sapiens) (Q9Y6M4 whole entry, looked up, canonical isoform): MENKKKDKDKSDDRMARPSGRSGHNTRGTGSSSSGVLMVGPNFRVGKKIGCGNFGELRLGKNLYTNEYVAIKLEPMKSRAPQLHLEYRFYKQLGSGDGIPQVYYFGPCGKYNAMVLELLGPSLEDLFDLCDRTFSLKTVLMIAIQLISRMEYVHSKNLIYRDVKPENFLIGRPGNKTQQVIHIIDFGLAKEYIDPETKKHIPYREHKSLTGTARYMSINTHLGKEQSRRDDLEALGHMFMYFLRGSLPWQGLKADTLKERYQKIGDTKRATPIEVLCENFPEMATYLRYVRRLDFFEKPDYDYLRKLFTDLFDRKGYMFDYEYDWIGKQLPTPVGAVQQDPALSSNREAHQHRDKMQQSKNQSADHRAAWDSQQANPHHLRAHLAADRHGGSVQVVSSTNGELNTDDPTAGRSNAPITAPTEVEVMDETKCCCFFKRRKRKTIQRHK

[13] = molecular target: Serine/threonine-protein kinase 4 (Homo sapiens) (UniProt Q13043); test: Inhibition of human MST1 assessed as remaining activity at 1 uM by ATP-competition binding assay relative to control; summary of the method: as §4
[14] = molecular target: Calcium/calmodulin-dependent protein kinase type 1 (Homo sapiens) (UniProt Q14012); test: Inhibition of human CAMK1 assessed as remaining activity at 1 uM by ATP-competition binding assay relative to control; summary of the method: as §1
[15] = system: Splenocyte; test: In vivo inhibition of BCR signaling in female […] mouse assessed as change in phospho-S6 expression at 25 mg/kg, po administered and measured after stimulation with anti-IgM for 18 h by flow cytometry analysis; assay type: functional, organism-based; summary of the method: as §3
[16] = molecular target: Serine/threonine-protein kinase LATS1 (Homo sapiens) (UniProt O95835); test: Inhibition of human LATS1 assessed as remaining activity at 1 uM by ATP-competition binding assay relative to control; summary of the method: as §4
[17] = molecular target: Mitogen-activated protein kinase 14 (Homo sapiens) (UniProt Q16539); test: Inhibition of human P38alpha assessed as remaining activity at 1 uM by ATP-competition binding assay relative to control; summary of the method: as §4
Sequence of Mitogen-activated protein kinase 14 (Homo sapiens) (Q16539 whole entry): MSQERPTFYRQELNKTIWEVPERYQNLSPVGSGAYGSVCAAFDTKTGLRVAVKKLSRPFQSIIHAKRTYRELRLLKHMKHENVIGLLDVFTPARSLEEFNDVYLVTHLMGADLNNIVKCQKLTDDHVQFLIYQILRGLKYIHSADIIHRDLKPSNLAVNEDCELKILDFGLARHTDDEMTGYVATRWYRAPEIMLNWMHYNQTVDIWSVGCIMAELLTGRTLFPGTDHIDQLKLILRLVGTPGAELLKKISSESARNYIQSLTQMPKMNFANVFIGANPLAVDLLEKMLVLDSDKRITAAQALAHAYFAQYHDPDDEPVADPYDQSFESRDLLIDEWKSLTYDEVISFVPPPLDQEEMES

[18] = molecular target: Serine/threonine-protein kinase 3 (Homo sapiens) (UniProt Q13188); test: Inhibition of human MST2 assessed as remaining activity at 1 uM by ATP-competition binding assay relative to control; summary of the method: as §4
[19] = molecular target: Serine/threonine-protein kinase SIK1 (Homo sapiens) (UniProt P57059); test: Inhibition of human SIK assessed as remaining activity at 1 uM by ATP-competition binding assay relative to control; summary of the method: as §2
[20] = molecular target: Ribosomal protein S6 kinase alpha-5 (Homo sapiens) (UniProt O75582); test: Inhibition of human RPS6KA5 assessed as remaining activity at 1 uM by ATP-competition binding assay relative to control; summary of the method: as §2
[21] = system: Receptor-type tyrosine-protein kinase FLT3 (Homo sapiens), P36888 [D835H]; test: Inhibition of human FLT3 D835H mutant assessed as remaining activity at 1 uM by ATP-competition binding assay relative to control; summary of the method: as §4
[22] = molecular target: Tyrosine-protein kinase receptor Tie-1 (Homo sapiens) (UniProt P35590); test: Inhibition of human TIE1 assessed as remaining activity at 1 uM by ATP-competition binding assay relative to control; summary of the method: as §2
[23] = molecular target: Calcium/calmodulin-dependent protein kinase type II subunit gamma (Homo sapiens) (UniProt Q13555); test: Inhibition of human CAMK2G assessed as remaining activity at 1 uM by ATP-competition binding assay relative to control; summary of the method: as §1
Sequence of Calcium/calmodulin-dependent protein kinase type II subunit gamma (Homo sapiens) (Q13555 whole entry): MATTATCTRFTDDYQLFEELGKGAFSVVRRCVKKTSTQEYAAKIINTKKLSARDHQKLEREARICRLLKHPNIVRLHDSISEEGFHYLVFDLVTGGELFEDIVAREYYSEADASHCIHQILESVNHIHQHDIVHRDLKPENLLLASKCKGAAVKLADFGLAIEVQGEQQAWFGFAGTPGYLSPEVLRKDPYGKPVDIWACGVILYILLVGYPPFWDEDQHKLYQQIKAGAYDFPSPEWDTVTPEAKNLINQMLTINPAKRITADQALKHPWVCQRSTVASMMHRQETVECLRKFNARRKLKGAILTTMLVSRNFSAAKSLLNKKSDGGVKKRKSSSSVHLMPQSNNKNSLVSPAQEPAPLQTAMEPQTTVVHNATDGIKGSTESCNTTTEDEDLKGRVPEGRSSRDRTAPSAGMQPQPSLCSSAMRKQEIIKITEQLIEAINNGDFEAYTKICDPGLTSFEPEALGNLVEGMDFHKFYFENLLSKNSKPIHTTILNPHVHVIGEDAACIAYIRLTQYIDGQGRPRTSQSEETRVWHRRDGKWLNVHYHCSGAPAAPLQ

[24] = molecular target: Hepatocyte growth factor receptor (Homo sapiens) (UniProt P08581); test: Inhibition of human MET assessed as remaining activity at 1 uM by ATP-competition binding assay relative to control; summary of the method: as §4
[25] = molecular target: Tyrosine-protein kinase JAK1 (Homo sapiens) (UniProt P23458); test: Inhibition of human JAK1 JH2 domain assessed as remaining activity at 1 uM by ATP-competition binding assay relative to control; summary of the method: as §4
Sequence of Tyrosine-protein kinase JAK1 (Homo sapiens) (P23458 whole entry, the tested form may be a part): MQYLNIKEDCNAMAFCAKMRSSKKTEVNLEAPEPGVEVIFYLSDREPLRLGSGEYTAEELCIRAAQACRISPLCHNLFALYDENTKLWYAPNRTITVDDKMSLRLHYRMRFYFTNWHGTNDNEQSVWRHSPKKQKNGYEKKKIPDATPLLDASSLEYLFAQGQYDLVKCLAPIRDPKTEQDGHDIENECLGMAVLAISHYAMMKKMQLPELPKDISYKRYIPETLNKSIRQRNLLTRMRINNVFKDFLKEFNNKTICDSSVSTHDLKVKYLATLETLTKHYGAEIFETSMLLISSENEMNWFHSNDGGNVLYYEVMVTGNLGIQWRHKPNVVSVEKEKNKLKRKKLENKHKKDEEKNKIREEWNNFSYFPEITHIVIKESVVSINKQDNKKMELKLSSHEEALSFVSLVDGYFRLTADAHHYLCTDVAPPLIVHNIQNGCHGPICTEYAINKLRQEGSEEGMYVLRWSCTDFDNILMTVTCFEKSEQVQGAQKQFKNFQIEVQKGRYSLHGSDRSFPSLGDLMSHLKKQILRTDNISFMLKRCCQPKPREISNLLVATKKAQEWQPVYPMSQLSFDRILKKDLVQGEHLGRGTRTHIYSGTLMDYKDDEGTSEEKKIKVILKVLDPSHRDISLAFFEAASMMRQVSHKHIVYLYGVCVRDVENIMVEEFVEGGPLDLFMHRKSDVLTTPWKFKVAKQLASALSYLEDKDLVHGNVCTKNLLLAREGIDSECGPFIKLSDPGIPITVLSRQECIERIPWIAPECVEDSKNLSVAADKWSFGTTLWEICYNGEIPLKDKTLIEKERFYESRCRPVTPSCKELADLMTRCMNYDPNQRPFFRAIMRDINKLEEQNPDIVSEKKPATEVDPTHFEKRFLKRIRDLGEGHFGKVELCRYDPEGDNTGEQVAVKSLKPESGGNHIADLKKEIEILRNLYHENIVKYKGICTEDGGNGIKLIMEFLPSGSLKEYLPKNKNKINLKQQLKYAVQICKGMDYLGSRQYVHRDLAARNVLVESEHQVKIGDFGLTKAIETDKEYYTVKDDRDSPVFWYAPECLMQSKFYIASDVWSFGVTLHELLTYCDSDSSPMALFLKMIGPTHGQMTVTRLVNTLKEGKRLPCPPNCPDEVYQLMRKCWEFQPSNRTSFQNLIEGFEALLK

[26] = molecular target: Serine/threonine-protein kinase TNNI3K (Homo sapiens) (UniProt Q59H18); test: Inhibition of human TNNI3K assessed as remaining activity at 1 uM by ATP-competition binding assay relative to control; summary of the method: as §2
Sequence of Serine/threonine-protein kinase TNNI3K (Homo sapiens) (Q59H18 whole entry): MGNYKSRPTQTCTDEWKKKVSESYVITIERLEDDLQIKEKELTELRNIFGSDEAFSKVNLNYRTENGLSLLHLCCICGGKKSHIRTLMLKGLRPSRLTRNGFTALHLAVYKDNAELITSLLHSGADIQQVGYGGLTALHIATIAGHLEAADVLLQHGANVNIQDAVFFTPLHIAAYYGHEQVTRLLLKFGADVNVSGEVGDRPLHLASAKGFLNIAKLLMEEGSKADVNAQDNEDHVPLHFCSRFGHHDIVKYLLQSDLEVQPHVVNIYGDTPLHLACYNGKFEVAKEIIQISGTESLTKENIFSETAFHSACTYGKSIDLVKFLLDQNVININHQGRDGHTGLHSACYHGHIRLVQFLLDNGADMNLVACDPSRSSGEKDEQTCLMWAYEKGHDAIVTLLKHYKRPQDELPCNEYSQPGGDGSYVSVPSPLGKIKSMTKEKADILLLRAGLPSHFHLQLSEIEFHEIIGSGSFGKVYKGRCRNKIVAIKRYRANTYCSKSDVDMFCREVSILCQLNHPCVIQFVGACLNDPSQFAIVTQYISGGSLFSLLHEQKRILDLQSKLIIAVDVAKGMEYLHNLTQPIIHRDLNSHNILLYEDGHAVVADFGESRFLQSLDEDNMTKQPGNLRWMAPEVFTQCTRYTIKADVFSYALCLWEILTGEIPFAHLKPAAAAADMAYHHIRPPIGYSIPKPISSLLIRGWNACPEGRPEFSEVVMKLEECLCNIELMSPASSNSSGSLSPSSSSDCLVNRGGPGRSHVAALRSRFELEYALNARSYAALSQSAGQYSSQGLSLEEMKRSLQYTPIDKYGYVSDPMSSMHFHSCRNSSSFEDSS

For CC#CC(=O)N1CCC[C@H]1c1nc(-c2ccc(C(=O)Nc3ccccn3)cc2)c2c(N)nccn12 [ACALABRUTINIB], the Activity [1] was 94%, the Activity [2] was 81% and the Activity [3] was 93%. For the same compound, the Activity [4] was 84%, the Activity [5] was “Active” and the Activity [6] was 78%. It also gave an Activity [7] of 100%, an Activity [8] of 71% and an Activity [9] of 94%. The Activity [10] was 54%, the Activity [11] was 86% and the Activity [12] was 100%. The Activity [13] was 87%, the Activity [14] was 87% and the Activity [15] was “Active”. It also gave an Activity [16] of 93%, an Activity [17] of 84% and an Activity [18] of 65%. The Activity [19] was 88%, the Activity [20] was 84% and the Activity [21] was 86%. The Activity [22] was 89%, the Activity [23] was 84% and the Activity [24] was 91%. It also gave an Activity [25] of 71% and an Activity [26] of 38%.

Reference: ChEMBL document CHEMBL5678815 (Clin Cancer Res, 2017)
